# Assay outcomes as filed in PubChem BioAssay.
# Jurkat NFkB inh: inhibitors of the PMA/ionomycin-induced NF-kB reporter in Jurkat cells; 330,000 tested, 0.53% active; inhibition, % at 4 µM; PMA/ionomycin-induced NF-kB luciferase reporter, luminescence; AID 435003; in the data active = inhibition above about 50%
# CHOP inhibitor: inhibitors of CHOP induction in ER stress response. inhibition, % at 10 µM. CHO-K1 CHOP-promoter luciferase, tunicamycin-induced, 15-18 h. 220,000 tested, 3.8% active;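 active = compounds that reduced the stress-induced luciferase reporter signal by more than about 70% of percent inhibition, limit read from the data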
# UPR XBP1 act: activators of adaptive arm of unfolded protein response (XBP1); CHO-XBP1 luciferase reporter, IRE1-XBP1 UPR activation, luminescence; percent of tunicamycin response, DMSO as zero; activation, % at 20 µM; 330,000 tested, 0.33% active;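 active = versus positive control, 20 µM dose yields 30% or more activation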
#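 Material: IRE1-XBP1 luciferase reporter CHO line / Quantity: one thousand reporter cells per well / Buffer or medium: F12 with 10% serum / Compound: 20 µM single concentration, DMSO 1% / Times: 6 h treatment, 37 °C / Detection: Steady-Glo luciferase glow luminescence, 10 min after reagent addition / Benchmarks: tunicamycin high, DMSO low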
# Gli-Sufu block: Gli-Sufu pathway antagonism; inhibition, % at 5 µM; Sufu-KO-LIGHT fibroblasts, Gli luciferase reporter luminescence; 340,000 tested, 0.74% active;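 active = inhibition above about 55%, limit read from the data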
# 697 NFkB inh: inhibitors of the PMA/ionomycin-induced NF-kB reporter in 697 B cells; 697 B-cell NF-kB luciferase reporter, 16 h; inhibition, % at 4 µM; 330,000 tested, 0.33% active; AID 435022; in the data active = inhibition above about 35%
# UPR CHOP act: activators of apoptotic arm of unfolded protein response (CHOP); CHO-CHOP luciferase reporter, UPR activation, luminescence; percent of tunicamycin response over DMSO baseline; activation, % at 10 µM; 330,000 tested, 0.34% active; AID 449763;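 active = at 10 µM dose, activation of 40% or more, normalized to positive control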
#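 Evaluation: % reporter activation, DMSO baseline versus tunicamycin full activation; System: CHO-CHOP luciferase reporter cell line; Input: 500 cells/well; Incubation: 6 h compound treatment, 37 °C; Measured by: Steady-Glo luciferase luminescence; Dosing: one dose, 10 µM in 0.5% DMSO; Buffer or medium: F12 medium, 10% FBS; Benchmarks: positive tunicamycin 10 µg/mL, negative DMSO alone.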
# 697 NFkB conf: lowers PMA/ionomycin-induced NF-kB signal in 697 B cells. shares compounds with 697 NFkB inh. 697 B-cell NF-kB luciferase, 16 h. inhibition, % at 4 µM. 2,000 tested, 35% active; in the data active = inhibition mostly above about 28%, no sharp cut-off; inactive = mostly below about 22%
# Numbers stand for hits; n = inactive; x = no result given. In the library only some 3.9% were active in any assay of this set; here they are far more common.
SMILES,Jurkat NFkB inh,CHOP inhibitor,UPR XBP1 act,Gli-Sufu block,697 NFkB inh,UPR CHOP act,697 NFkB conf
Cc1ccc(-c2csc3ncnc(Nc4ccc(C(=O)O)cc4)c23)cc1,n,n,n,n,36,n,n
O=[N+]([O-])c1ccc(/C=C/c2ccc3cccc(O)c3n2)cc1,n,x,n,n,n,n,x
C=CCn1c(SCC(=O)Nc2ccc(N3CCOCC3)cc2)nnc1-c1ccco1,n,x,n,n,n,n,x
O=[N+]([O-])c1ccc(/C=C/c2ccc3ccccc3n2)cc1,n,n,n,n,n,n,n
Cc1c(C2(O)CCCCC2)[nH]c2ccc(C(F)(F)F)cc12,n,x,n,n,n,n,n
COc1ccccc1NC(=O)CN1C(=O)CC(C)S(=O)(=O)c2ccccc21 (stereo not drawn),n,x,n,n,n,n,x
Cc1cccc(Oc2nc(-c3ccccn3)nc3ccccc23)c1,n,n,n,n,n,n,x
CCN(CCCNC(=O)C1CCC(=O)N1Cc1ccccc1Cl)c1cccc(C)c1 (stereo not drawn),n,n,n,n,n,n,x
CC1=CC(C)(C)Nc2ccc(OC(=O)c3cccnc3)cc21,n,n,n,n,66,n,62
COc1cccc(CNC(=O)c2cc3oc4ccccc4c3n2C)c1OC,n,x,n,n,n,n,n
Cc1cc(C)c2nc(NC(=O)C3CSC4(C)CCC(=O)N34)sc2c1 (stereo not drawn),n,x,n,n,47,n,45
CNC(=O)C(=O)NCCN1CCN(C(=O)c2ccc([N+](=O)[O-])cc2)CC1,n,n,n,n,35.1,n,n
CCOc1ccccc1CNC(=O)c1cc2oc3ccccc3c2n1CC,n,n,n,n,n,n,n
COc1cccc(NC(=O)COC(=O)CCn2c(C)csc2=O)c1,n,x,n,n,n,n,x
COc1cccc(/C=N/NC(=O)CCCC(=O)Nc2ccc(Br)cc2)c1,n,n,n,n,n,n,x
Cn1c2ccccc2c(=O)c2cc(C#CC3(O)CCCCC3)ccc21,n,x,n,n,n,n,x
CCOc1ccc(C(=O)NNC(=O)CN2C(=O)NC3(CCCC3)C2=O)cc1,n,x,n,n,n,n,x
Cn1c(=O)[nH]c(=O)c2c1nc(N/N=C/c1ccncc1)n2Cc1ccc(Cl)cc1,n,n,n,n,38,n,n
CC(C)(C)CN1C(N)=NC[C@@H]1Cc1ccc(O)cc1,n,n,n,n,44,n,n
CCOC(=O)C1CCCN(C(=O)C2COc3ccccc3O2)C1 (stereo not drawn),x,x,x,n,x,x,x
COCCOc1ccc(C(F)(F)F)cc1NC(=O)c1ccc(F)cc1,n,n,n,n,n,n,x
Cc1ccc(Sc2c(O)c3ccccc3n(C)c2=O)cc1,x,n,x,n,x,x,x
COc1ccc2oc(=O)c(C(=O)NC(C)c3ccccc3)cc2c1 (stereo not drawn),n,x,n,n,n,n,x
Cc1ccc(C)c(N2CCN(C(=O)C(Cc3ccccc3)n3cccc3)CC2)c1 (stereo not drawn),n,n,n,n,n,n,x
COc1ccc(/C=C2\SC(=S)N(CCC(=O)Nc3ccc(C(=O)O)cc3)C2=O)cc1OC,n,x,n,n,35.2,n,31.1
SMILES,Jurkat NFkB inh,CHOP inhibitor,UPR XBP1 act,Gli-Sufu block,697 NFkB inh,UPR CHOP act,697 NFkB conf
COc1cc(OC)cc(-c2cc3nc(C)c(CCC(=O)Nc4nc(C)cs4)c(C)n3n2)c1,n,n,n,n,36,n,39
CCOC(=O)Sc1nc2ncncc2[nH]1,x,x,x,n,x,x,x
Cc1ccc(S(=O)(=O)N2CCCCC2)cc1C(=O)OC1CCCCC1=O (stereo not drawn),n,x,n,n,n,n,x
CCOC(=O)C1=C(C)OC(N)=C(C#N)C1C1CCCCC1 (stereo not drawn),n,n,n,n,n,n,x
N#Cc1ccccc1COc1ccc(/C=C/C(=O)O)cc1,n,n,n,n,39,n,38
CCCN(CC(=O)Nc1ccccc1C)C(=O)CCCOc1ccc(Br)cc1,n,x,n,n,n,n,x
COc1cc(OC)c(OC)cc1CNC(=O)c1cc(=O)[nH]c2ccccc12,n,x,n,n,n,n,x
Cc1ccc(S(=O)(=O)Nc2ccc3c(c2)n(C)c(=O)n3C)cc1,n,x,n,n,47,n,29
O=C(NC1CCSc2ccccc21)c1ccc(C(F)(F)F)cc1 (stereo not drawn),n,x,n,n,n,n,x
CC(C)c1ccc(NC(=O)[C@H](Cc2c[nH]c3ccccc23)NC(=O)[C@@H]2Cc3ccccc3CN2)cc1,n,x,n,n,n,n,n
Cc1ccc2c(C)c(C(=O)Nc3ccc(S(N)(=O)=O)cc3)oc2c1C,n,n,n,n,n,n,x
CCOC(=O)N1CCC(N2CCN(S(=O)(=O)c3ccc([N+](=O)[O-])cc3)CC2)CC1,n,n,n,n,35,n,n
COc1cc(C(=O)NC(=S)Nc2cccc(-c3cc4ccccc4oc3=O)c2)cc(OC)c1OC,n,n,n,n,n,n,x
COc1cccc(NC(=O)c2cc3c(=O)n4ccccc4nc3n(CC(C)C)c2=N)c1,n,n,n,n,n,n,x
N/C(=N\OC(=O)c1ccc(Cl)cc1)c1[nH]ncc1Br,n,n,n,n,n,n,n
CCOc1ccc(N/C(SCc2cccc([N+](=O)[O-])c2)=C(/C#N)C(N)=O)cc1,n,n,n,n,n,n,x
Oc1ccccc1C=Nc1ccccc1-c1nc2ccccc2[nH]1,n,n,n,n,n,n,n
CCOC(=O)Cn1nnc2c(sc3nc4c(c(-c5ccc(Cl)cc5)c32)CCC4)c1=O,n,n,n,n,n,n,x
CC(C)C(NC(=O)c1cccc(S(=O)(=O)N2CCOCC2)c1)C(=O)NCc1ccc(Cl)cc1 (stereo not drawn),n,x,n,n,n,n,x
Cc1c(CCC(=O)NCCCn2ccnc2)c(=O)oc2c(C)c3oc4c(c3cc12)CCCC4,n,x,n,n,38,n,23
CC(=O)/C(C#N)=C1\NC(=O)C(Cc2ccccc2Cl)S1 (stereo not drawn),n,n,n,n,n,n,n
O=C(c1cc2n(n1)C(C(F)(F)F)CC(c1ccc(F)cc1)N2)N1CCCC1 (stereo not drawn),n,n,n,n,n,n,x
COC(=O)c1[nH]c2ccc(C)cc2c1NC(=O)Nc1ccccc1OC,n,n,n,n,36,n,26
Cc1sc(-c2ccncc2)nc1OC(=O)c1ccc(Cl)cc1,n,n,n,n,n,n,x
CCOCCn1cnc2sc(C(=O)NCCCN3CCOCC3)c(C)c2c1=O,n,x,n,n,n,n,x
O=C(COC(=O)/C=C/c1ccc(OC(F)F)cc1)Nc1cccc(S(=O)(=O)N2CCOCC2)c1,n,x,n,n,n,n,x
O=C(/C=C1\C(=O)Nc2ccccc21)/C=C1\C(=O)Nc2ccccc21,x,n,x,n,x,x,x
COc1cccc(/C=C2\SC(=S)N(CCC(=O)Nc3ccc(O)cc3)C2=O)c1,n,x,n,n,n,n,x
